Experimental data collected from several papers.
Each line is one published result; the experiments were not run side by side.
Observed: microbial growth

Compound | organism | technique | strain | time | MIC
CC/C(=C(\c1ccccc1)c1ccc(OCCN(C)C)cc1)c1ccccc1 | Saccharomyces cerevisiae | – | – | – | 20 to 25 µM
Cc1ccc(C)n1-c1ccc(-c2nnc(-c3ccc(N(C)C)cc3)[nH]2)cc1 | Saccharomyces cerevisiae | broth dilution | ATCC9763 | – | 62.5 µg/mL
O=C(O)COc1cccc(Oc2ccc(-c3noc(-c4ccc(O)cc4)n3)cc2)c1 | Clostridioides difficile | broth dilution | – | 48 h | 50 µg/mL
Clc1ccccc1C(c1ccccc1)(c1ccccc1)n1ccnc1 | Saccharomyces cerevisiae | – | – | – | 20 to 25 µM
Cc1ccc(C)n1-c1ccc(-c2nnc(-c3c(Cl)cccc3Cl)[nH]2)cc1 | Saccharomyces cerevisiae | broth dilution | ATCC9763 | – | 2 µg/mL
O=[N+]([O-])c1cc(-c2nc(-c3ccc(Oc4ccc(C(F)(F)F)cc4)cc3)no2)cnc1O | Clostridioides difficile | broth dilution | ATCC43255 | 48 h | 2 to 4 µg/mL
CC(=O)Nc1ccc(-c2nc(-c3ccc(Oc4ccccc4)cc3)no2)cc1 | Clostridioides difficile | broth dilution | – | 48 h | > 50 µg/mL
C[C@@H]1[C@H](O)[C@@H](C)/C=C/C=C/C=C/C=C/C=C/C=C/C=C/[C@H](O[C@@H]2O[C@H](C)[C@@H](O)[C@H](N)[C@@H]2O)C[C@@H]2O[C@](O)(C[C@@H](O)C[C@@H](O)[C@H](O)CC[C@@H](O)C[C@@H](O)CC(=O)O[C@H]1C)C[C@H](O)[C@H]2C(=O)O | Saccharomyces cerevisiae | – | – | – | 0.5 µg/mL
Cc1ccc(C)n1-c1ccc(-c2nnc(S)s2)cc1 | Saccharomyces cerevisiae | broth dilution | ATCC9763 | – | 62.5 µg/mL
CC1(C)S[C@@H]2[C@H](NC(=O)[C@H](N)c3ccccc3)C(=O)N2[C@H]1C(=O)O | Shigella sonnei | broth dilution | ATCC25931 | – | 4 µg/mL
Cl.Oc1ccc(-c2nc(-c3ccc(Oc4ccc5c(c4)CNCC5)cc3)no2)cc1 | Clostridioides difficile | broth dilution | – | 48 h | 4 µg/mL
Cc1ccc(C)n1-c1ccc(-c2nnc(-c3ccc(O)cc3)[nH]2)cc1 | Saccharomyces cerevisiae | broth dilution | ATCC9763 | – | 31.2 µg/mL
O=C(O)Cc1ccccc1Oc1ccc(-c2noc(-c3ccc(O)cc3)n2)cc1 | Clostridioides difficile | broth dilution | – | 48 h | > 50 µg/mL
Oc1ccc(-c2nc(-c3ccc(Oc4ccccc4CBr)cc3)no2)cc1 | Clostridioides difficile | broth dilution | ATCC43255 | 48 h | 8 to 128 µg/mL
Cc1ncc([N+](=O)[O-])n1CCO | Clostridioides difficile | broth dilution | R20291 | – | > 0.5 µg/mL
Cc1ccc(C)n1-c1ccc(-c2nnco2)cc1 | Saccharomyces cerevisiae | broth dilution | ATCC9763 | – | 125 µg/mL
O=[N+]([O-])c1ccc(-c2nc(-c3ccc(Oc4ccccc4)cc3)no2)cc1 | Clostridioides difficile | broth dilution | – | 48 h | 8 µg/mL
